This assay concerns the target Amyloid-beta precursor protein (Homo sapiens, UniProt P05067). In words: Binding affinity to human amyloid beta (1 to 42) fibril by fluorescence intensity assay. In outline:
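Fibrils grown from human insulin (3 mg/mL, Tris-HCl 50 mM pH 3), E. coli-expressed human α-syn (3 mg/mL, pH 7.4) or Aβ(1–42) (0.5 mg/ml, 1% NH4OH). Fibril level taken as supernatant protein depletion. Plate-reader intensity read at each ligand's maximal excitation/emission wavelengths, dye blanks subtracted. Kd from single-site saturation fit.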

For seven molecules, Kd results are on record in BindingDB's records for doi:10.1016/j.bmc.2011.09.065 (2011).

pKd: −log10 of the molar value.

Chain of Amyloid-beta precursor protein (P05067 whole entry): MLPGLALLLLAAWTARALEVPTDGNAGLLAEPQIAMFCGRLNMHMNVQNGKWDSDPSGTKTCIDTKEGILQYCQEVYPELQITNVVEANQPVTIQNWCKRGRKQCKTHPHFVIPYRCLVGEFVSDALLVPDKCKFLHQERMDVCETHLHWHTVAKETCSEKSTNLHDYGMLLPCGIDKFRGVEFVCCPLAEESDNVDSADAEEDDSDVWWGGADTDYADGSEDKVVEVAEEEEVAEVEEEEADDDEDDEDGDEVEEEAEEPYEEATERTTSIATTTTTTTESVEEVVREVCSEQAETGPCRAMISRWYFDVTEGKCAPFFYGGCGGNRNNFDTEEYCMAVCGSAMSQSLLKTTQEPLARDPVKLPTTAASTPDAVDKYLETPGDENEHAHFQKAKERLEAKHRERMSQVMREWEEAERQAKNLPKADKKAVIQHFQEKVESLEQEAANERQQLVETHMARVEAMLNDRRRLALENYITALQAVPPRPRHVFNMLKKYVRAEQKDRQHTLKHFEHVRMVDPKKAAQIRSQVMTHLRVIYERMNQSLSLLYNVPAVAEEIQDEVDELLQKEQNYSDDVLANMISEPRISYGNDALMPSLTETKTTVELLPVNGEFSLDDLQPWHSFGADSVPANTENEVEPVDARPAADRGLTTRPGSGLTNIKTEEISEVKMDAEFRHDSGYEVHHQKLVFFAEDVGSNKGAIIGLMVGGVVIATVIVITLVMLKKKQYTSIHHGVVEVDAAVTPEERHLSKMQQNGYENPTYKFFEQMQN

With `CN(CCF)c1ccc(/C=C/c2nc3ccccc3s2)cc1`, the pKd (commonly the negative decadic logarithm of the Kd, by convention in mol/L) is 7.04.

For `CN(CCF)c1ccc(/C=C\c2nc3ccccc3o2)cc1`, the pKd was 6.78. Molecule `CN(CCF)c1ccc(/C=C/c2nc3ccccc3n2C)cc1` showed a pKd of 6.72. Next, `CN(CCF)c1ccc(/C=C/c2nc3ccccc3o2)cc1`: 6.65.

As to `CN(CCF)c1ccc(/C=C\c2nc3ccccc3s2)cc1`, the pKd was 7.38. Molecule `CN(CCF)c1ccc(/C=C\c2nc3ccccc3n2C)cc1` showed a negative logarithm of the Kd (pKd) of 6.54. This pKd is 0.84 log units lower than that of the molecule before. Take `CN(CCF)c1ccc(/C=C/c2nc3ccccc3[nH]2)cc1`: the pKd was 6.56.
